Screening results deposited in PubChem by several laboratories.
NF-kB expr up = raises NF-kB expression in human neuronal cells | fold change at 12.5 µM | NF-kB reporter expression; hits give high values | AID 1239 | 1.6% of 190,000 active; in the data active = fold change above about 3.3
APP 5'UTR act = activates APP 5'UTR luciferase reporter; SH-SY5Y APP 5'UTR luciferase reporter, luminescence; zero percent = DMSO vehicle wells; activation, % at 2 µM; 1% of 190,000 active; AID 1276;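 active = activation above a set limit, based on mean plus 3 SD of controls, cut at about 140% in these data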
FLuc stim CS = affects firefly luciferase, flagging false hits in luciferase stimulation screens | ATPlite luciferase biochemical, luminescence, 10 min; 0 = ATP-free wells, 1 = DMSO control | 200,000 tested, under 10 active | AID 1027 | activation factor at 10 µM;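 active = luciferase activation factor, scaled between plate controls, of at least 2 with compound at 10 µM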
Target sequence (P08659 whole entry, looked up): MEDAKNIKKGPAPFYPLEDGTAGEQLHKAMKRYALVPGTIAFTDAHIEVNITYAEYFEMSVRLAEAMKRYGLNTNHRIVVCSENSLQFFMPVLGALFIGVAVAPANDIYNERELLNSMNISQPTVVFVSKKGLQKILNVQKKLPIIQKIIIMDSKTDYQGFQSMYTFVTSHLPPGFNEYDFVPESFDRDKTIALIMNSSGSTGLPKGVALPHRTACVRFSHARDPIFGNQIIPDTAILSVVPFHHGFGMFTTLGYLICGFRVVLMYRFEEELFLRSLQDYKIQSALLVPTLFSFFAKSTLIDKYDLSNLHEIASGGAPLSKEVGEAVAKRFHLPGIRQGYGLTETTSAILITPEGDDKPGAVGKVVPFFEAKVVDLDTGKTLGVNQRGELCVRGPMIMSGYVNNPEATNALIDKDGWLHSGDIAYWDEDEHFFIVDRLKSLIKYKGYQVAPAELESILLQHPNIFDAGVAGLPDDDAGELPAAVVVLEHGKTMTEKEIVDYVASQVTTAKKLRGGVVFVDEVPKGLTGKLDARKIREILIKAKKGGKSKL
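System: Luciferase/luciferin detection reagent, cell-free biochemical luciferase assay | Medium: PBS buffer for ATP | Dosing: Test compounds dosed from 2 mM stocks in 100% DMSO | Timing: 10 min at ambient temperature | Signal: Luminescence measurement of luciferase light output | Evaluation: Luciferase activation, seen as luminescence increase over controls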
FLuc inhib CS = counter-screen for luciferase assay inhibitors: firefly luciferase inhibition; 1.5% of 200,000 active; ATPLite firefly luciferase biochemical luminescence, 10 min; P08659; inhibition, % at 10 µM;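 active = inhibition above about 50% when tested at 10 µM, limit read from the data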
STAT1 act = increases IFN-gamma driven STAT1 reporter signal; activation (% of control), % at 5.5 µM; 2.6% of 200,000 active; NIH 3T3 STAT1-luciferase reporter, luminescence; 100% = IFN-gamma alone, no compound; AID 932;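 active = activation above the screen-wide mean activation plus 3 SD, cut at about 130% in these data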;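 note: raw ratio to IFN-gamma control signal so 100% means no change and 0% no light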
* marks the source's active call; other numbers are inactive results; x = no result given. Rows were chosen to be rich in hits. Some 4.3% of all compounds tested hit in one or more screens of this group.

SMILES | NF-kB expr up | APP 5'UTR act | FLuc stim CS | FLuc inhib CS | STAT1 act
O=C(Nc1nnc(SCC(=O)N2CCCc3ccccc32)s1)c1cccc2ccccc12 | 0.92 | 7 | 1 | 4 | 99
COc1ccc([C@@H]2[C@H]3C(=O)N(c4cccc(C(F)(F)F)c4)C(=O)[C@H]3ON2C)cc1 | 1.1 | 0 | 1 | -2 | 94
CCOC(=O)c1ccc(NC(=O)N2CCN(Cc3ccccc3)CC2)cc1 | 0.83 | 15 | 1 | 1 | 108
O=c1oc2ccccc2cc1-c1ccc(O)cc1 | 2.6 | 47 | 0.7 | 27 | 134*
Fc1ccc(NC(=S)Nc2ccc3nccnc3c2)cc1 | 1.1 | -4 | 1 | -3 | 100
Cc1cc(Cl)ccc1NC(=S)NCCN1CCOCC1 | 2.1 | -2 | 1 | -2 | 106
O=C(COC(=O)CNC(=O)c1sc2ccccc2c1Cl)Nc1c(Cl)cc(Cl)cc1Cl | 1.2 | 11 | 0.9 | 5 | 100
O=C(O)c1ccc(Nc2nc3c(s2)CCCC3)cc1 | 3.5* | 65 | 0.8 | 20 | 36
Cc1cc2nc(-c3ccc(SCC(=O)N4CCN(C(=O)c5ccco5)CC4)nc3)[nH]c2cc1C | 0.81 | 40 | 0.2 | 81* | 106
COc1ccc(C(=O)Nc2cc(C)on2)cc1 | 3.1 | 92 | 0.3 | 73* | 122
CN(C)C(=O)N1CCC(C(=O)N2CCCC(C(=O)c3cccc4ccccc34)C2)CC1 (stereo not drawn) | 1.4 | -11 | 1.1 | -5 | 96
COc1ccc2oc(C(=O)C3CC3)c(N)c2c1 | 2.6 | 83 | 0.8 | 19 | 140*
Nc1ncc(Br)cc1N=Cc1ccccc1 | 4.7* | 86 | 0.9 | 9 | 149*
C=CCOc1c(CNc2cccc(C(=O)O)c2)cccc1OCC | 1.6 | 11 | 1 | 0 | 112
Cc1nc2sc(C(=O)Nc3ccccc3)c(N)c2c(C)c1[N+](=O)[O-] | 1.7 | 168* | 0.9 | 13 | 126
O=C(Cn1cccn1)c1ccccc1 | 0.94 | -9 | 1.1 | -8 | 102
NC(=O)c1ccccc1NC(=O)/C=C/c1c(Cl)cccc1Cl | 2.4 | 107 | 0.7 | 31 | 126
Cn1c(SCc2ccccc2F)nc2cccnc21 | 3.4* | 141* | 0.9 | 14 | 137*
Cc1ccccc1-c1cccc([C@@H]2C[C@H]3CN(Cc4cccnc4)C(=O)[C@]34CCCN24)c1 | 0.58 | 33 | 1.1 | -6 | 97
C/C(=N\Nc1cccc(C(=O)O)c1)c1ccc(Cl)s1 | 2.1 | 86 | 1 | -2 | 135*
CCn1c(/C=C/c2c[nH]c3ccccc23)nc2ccccc2c1=O | 3.4* | 182* | 0.9 | 10 | 148*
Cc1ccc(/C(CSc2nccn2-c2ncc(C(F)(F)F)cc2Cl)=N\O)cc1 | 0.84 | 1 | 1.1 | -6 | 81
COc1cccc(Nc2nnc(SCC(=O)N3CCOCC3)s2)c1 | 1.2 | 14 | 0.8 | 16 | 102
COc1ccc(-c2ccc(=O)n(Cc3ccc([N+](=O)[O-])cc3)n2)cc1 | 0.79 | -12 | 1.1 | -5 | 86
S=C(NCCc1ccccc1)NC1CCCCCC1 | 3.2 | 78 | 0.9 | 5 | 137*
SMILES | NF-kB expr up | APP 5'UTR act | FLuc stim CS | FLuc inhib CS | STAT1 act
Cc1cc(NCc2ccco2)n2ncnc2n1 | 1.1 | 8 | 1.1 | -7 | 107
CCCNC(=S)Nc1c(C)n(C)n(-c2ccccc2)c1=O | x | -4 | 1 | -3 | 103
O=C(NCCO)C(O)C(O)C(=O)NCCO (stereo not drawn) | 1.1 | -1 | 1.1 | -10 | 103
CCc1cc2c(=O)n(-c3ccc(Br)cc3)cnc2s1 | 2.4 | 13 | 0.9 | 6 | 137*
Cc1ccc(/C=C/c2nnc(-c3cccs3)o2)cc1 | 5.2* | 2 | 0.5 | 51* | 91
CCCCOc1ccc(-c2cc(C(=O)NNC(=S)NCC)c3ccccc3n2)cc1 | 4.1* | 154* | 0.1 | 94* | 45
COc1ccc(-n2nnnc2-c2ccccc2)cc1 | 1.4 | -89 | 1.1 | -6 | 99
Fc1ccc(-c2csc(N3CCC(c4ccccc4)C3)n2)cc1 (stereo not drawn) | 3.9* | 43 | 0.7 | 34 | 147*
COc1ccc(NC(=O)Nc2cc(C)ccc2F)cc1 | 2.6 | 123 | 0.8 | 15 | 130*
O=C(Nn1c(SCc2cccc([N+](=O)[O-])c2)nc2ccccc2c1=O)c1ccccc1 | 0.96 | 119 | 1 | 2 | 150*
Cc1csc(NC(=O)c2ccc(OCC3CCCO3)cc2)n1 (stereo not drawn) | 4.8* | 160* | 0.3 | 74* | 44
COc1ccc2cc(C(=O)NCc3ccco3)c(=O)oc2c1 | 3.9* | 48 | 0.5 | 46 | 105
CC(=O)Nc1ccc2ccccc2c1 | 1.7 | -5 | 1 | -4 | 99
O=C(NC(=S)Nc1cc(-c2nc3ccccc3[nH]2)ccc1Cl)c1ccc2c(c1)OCO2 | 2.2 | -7 | 0.8 | 17 | 144*
Cc1ccc(C(=O)c2ccccc2C(=O)OCC(=O)Nc2ccc(SC(F)F)cc2)cc1 | 0.91 | -23 | 1 | 4 | 101
Cc1onc(-c2c(Cl)cccc2Cl)c1C(=O)c1c[nH]c(C(=O)NCC2CCCO2)c1 (stereo not drawn) | 1 | 30 | 1 | -2 | 103
COc1ccc2cc(-c3cc(C(=O)OCC(=O)Nc4c(C)n(C)n(-c5ccccc5)c4=O)c4ccccc4n3)ccc2c1 | 3.4* | 81 | 0.1 | 94* | 112
O=S(=O)(N/N=C\C=C\c1ccccc1)c1ccc(Cl)cc1 | 1 | -8 | 1.1 | -9 | 102
CC(=O)c1cnc2c(-c3ccccc3)c(C(F)(F)F)nn2c1C | 1.2 | 5 | 1.1 | -9 | 109
CCOc1cc(/C=N/Nc2nc(=O)[nH]nc2C)ccc1O | 1 | 2 | 1 | 0 | 110
OC(COc1ccccc1)CSc1ncn[nH]1 (stereo not drawn) | 1 | 19 | 1.1 | -7 | 107
O=C(Nc1ccc(N2CCOCC2)c(Cl)c1)c1ccccc1F | 5.1* | 127 | 0.7 | 28 | 138*
CC(=O)c1ccc(NC(=O)Nc2ccccc2)cc1 | 3.6* | 138* | 0.6 | 35 | 121
CC(C)COc1cccc(C(=O)NC(=S)NCc2cccnc2)c1 | 1.1 | 7 | 1 | -5 | 102
Cc1ccc(-c2csc(-c3ccncc3)n2)cc1 | 2.6 | 70 | 0.9 | 10 | 144*
SMILES | NF-kB expr up | APP 5'UTR act | FLuc stim CS | FLuc inhib CS | STAT1 act
C/C=N/NC(=O)c1cc(Br)ccc1O | 1.3 | 12 | 1 | -4 | 91
Cc1cccc(CSc2cccc3cccnc23)c1 | 3 | -35 | 1 | 0 | 146*
CCc1ccc2nc3n[nH]c(N)c3cc2c1 | 2 | 104 | 0.3 | 70* | 118
O=C(NNc1nc2cc3c(cc2s1)OCCO3)c1ccccc1 | 1.9 | 38 | 0.9 | 11 | 132*
COc1cc2ccccc2cc1C(=O)NCC(c1cccs1)N(C)C (stereo not drawn) | 2 | 33 | 0.4 | 64* | 124
c1ccc(CNc2ncnc3c2oc2ccccc23)nc1 | 1.3 | 55 | 1 | -5 | 132*
O=C(NCCC1=CCCCC1)C(=O)NCC1OCCCN1S(=O)(=O)c1ccc(F)cc1 (stereo not drawn) | 1 | 10 | 1.1 | -7 | 95
Fc1ccc(-c2csc(-c3ccccn3)n2)cc1F | 2.8 | 9 | 1 | -1 | 140*
Cc1ccc(OCCOc2cccc(Br)c2)c([N+](=O)[O-])n1 | 2.5 | 54 | 0.9 | 7 | 132*
